Source: paper PMC4104214 (Nuclear medicine and biology, 2014)

Key:
MAGL [1] = target: T1, MAGL (Rattus norvegicus, UniProt Q8R431); test: Ex vivo brain uptake and pharmacological blocking in rats; set-up: species or system rat (male Sprague-Dawley)
T1 sequence (Q8R431 1-303): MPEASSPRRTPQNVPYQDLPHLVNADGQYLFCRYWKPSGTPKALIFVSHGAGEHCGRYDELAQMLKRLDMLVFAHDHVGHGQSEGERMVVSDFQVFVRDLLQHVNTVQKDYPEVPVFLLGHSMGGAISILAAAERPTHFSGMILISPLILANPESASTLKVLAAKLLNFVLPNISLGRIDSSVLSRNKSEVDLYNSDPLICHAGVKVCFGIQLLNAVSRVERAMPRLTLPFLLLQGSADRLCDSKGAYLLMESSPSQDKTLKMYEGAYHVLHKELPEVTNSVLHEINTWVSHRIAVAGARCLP
Summary of the method: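 Restrained conscious male Sprague-Dawley rats (330–370 g, n = 4/group) received 28–34 MBq of tracer (208 GBq/μmol) in 0.3 mL 5% Tween80 buffered saline via warm-water-dilated tail vein. They were decapitated at 2 and 40 min. The blocking group was pretreated with unlabeled inhibitor (2 mg/kg ip, 5% DMSO/5% Tween80 saline) and killed at 40 min. Cortex, cerebellum, hypothalamus and rest of brain were weighed and gamma-counted, decay-corrected against dose standards. Injected dose was corrected for tail residue.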

MAGL [2] = target: T2, MAGL (Mus musculus, UniProt O35678); test: Ex vivo whole brain uptake and pharmacological blocking in mice; set-up: species or system mouse (male C57BL/6); conditions: for whole brain uptake: conscious mice, iv tail vein, 2 and 40 min post injection
T2 sequence (O35678 1-303): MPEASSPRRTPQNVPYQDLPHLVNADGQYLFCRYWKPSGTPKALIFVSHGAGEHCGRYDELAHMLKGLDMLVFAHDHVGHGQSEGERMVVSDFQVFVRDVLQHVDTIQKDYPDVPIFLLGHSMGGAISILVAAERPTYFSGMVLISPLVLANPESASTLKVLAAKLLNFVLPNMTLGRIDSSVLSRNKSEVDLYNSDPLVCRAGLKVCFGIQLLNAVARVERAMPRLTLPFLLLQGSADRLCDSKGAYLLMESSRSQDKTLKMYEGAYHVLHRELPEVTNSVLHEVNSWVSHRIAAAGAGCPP
Summary of the method: (§1)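 They were killed at 2 and 40 min. The blocking group got matching unlabeled inhibitor (2.0 mg/kg ip, 5% DMSO/5% Tween80 saline) 30 min before and was killed at 40 min. Trunk blood and whole brain were weighed and gamma-counted, decay-corrected to injection. Results given as SUV, mean ± SD, Student t-test.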

MAGL [3] = test: Ex vivo blood radioactivity retention and pharmacological blocking in mice; set-up: species or system mouse (male C57BL/6)
Summary of the method: as §1

hFAAH = conditions: read-out: hFAAH IC50; human enzyme; cited from earlier work
hMAGL = conditions: read-out: hMAGL IC50; human enzyme; cited from earlier work

| whole brain uptake (MAGL [2]) | SMILES | IC50 (hFAAH) [nM] | IC50 (hMAGL) [nM] | also measured |
| --- | --- | --- | --- | --- |
| 0.34–0.67 SUV | O=[11C](OC(C(F)(F)F)C(F)(F)F)N1CCC(C(O)(c2ccc3c(c2)OCO3)c2ccc3c(c2)OCO3)CC1 [[^11C]7] |  |  | brain radioactivity uptake (MAGL [1]; conscious rats, iv tail vein, 2 and 40 min post injection, brain regions): 0.44–0.71 SUV; blocking of brain uptake by pretreatment with unlabeled inhibitor (MAGL [1]; rats, unlabeled 7 2 mg/kg ip before radiotracer, 40 min post injection): not blocked by pretreatment with unlabeled 7; attenuation of brain uptake by pretreatment with unlabeled compound (MAGL [2]; mice, unlabeled inhibitor 2 mg/kg ip 30 min before radiotracer, 40 min post injection): not significantly attenuated |
| 0.65–0.82 SUV | O=[11C](N1CCC(C(c2ccc3c(c2)OCO3)c2ccc3c(c2)OCO3)CC1)n1cncn1 [[^11C]18] |  |  | reduction of brain retention in blocked group (MAGL [2]; mice, unlabeled inhibitor 2 mg/kg ip 30 min before radiotracer, 40 min post injection, p < 0.05): 42%; specific to non-specific binding ratio (MAGL [2]; mouse brain, estimated from 42% reduction in blocked group): 0.71; retention in blood (MAGL [3]; iv tail vein, 2 and 40 min post injection): 1.1–1.5 SUV; reduction of blood binding upon pharmacological blockade (MAGL [3]; unlabeled inhibitor 2 mg/kg ip 30 min before radiotracer, 40 min post injection): 71% |
|  | O=C(OC(C(F)(F)F)C(F)(F)F)N1CCC(C(O)(c2ccc3c(c2)OCO3)c2ccc3c(c2)OCO3)CC1 [compound 7] | > 50000 | 5.9 |  |
|  | O=C(N1CCN(C(c2ccccc2)c2ccccc2)CC1)n1nnc2ccccc21 [compound 12] | 562 |  |  |
|  | O=C(N1CCC(C(c2ccc3c(c2)OCO3)c2ccc3c(c2)OCO3)CC1)n1cncn1 [compound 18] | 4800 | 0.36 |  |
